Bioassay records from PubChem.
Shown are actives, neighbours in structure and some others; about 1.9% of the full set was active somewhere.
MBD2 inh = inhibitors of MBD2 binding to methylated DNA, primary screen, biochemical, TR-FRET, DNA-binding domain, human | AID 686964, 2013 | MBD2 binding to methylated oligonucleotide | inhibition, % at 4.4 µM | Methyl-CpG-binding domain protein 2 (Homo sapiens), Q9UBB5 | 370,000 compounds, 0.31% hits; in the data active means inhibition above about 13%
LEDGF integ inh = blockers of LEDGF/p75-dependent integrase strand transfer – biochemical, TR-FRET, high throughput, primary screen. HIV-1 integrase (with human LEDGF/p75). TR-FRET IN-LEDGF/p75 DNA integration, Eu/Cy5. inhibition, % at 3.7 µM. 370,000 compounds, 0.64% hits. AID 743269, 2014;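 active means inhibition above the screen-wide mean plus 3 SD, cut at about 13% in these data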;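 further: signal is the Cy5 over europium emission ratio at 671 and 618 nm; 0% = plate median of compound wells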
UHRF1 binding = UHRF1 methylated DNA binding inhibitors, primary screen, counter-screen for MBD2 inhibitor project, biochemical, TR-FRET, human UHRF1, single concentration. 370,000 compounds, 0.75% hits. AID 687016, 2013. E3 ubiquitin-protein ligase UHRF1 (Homo sapiens), Q96T88. UHRF1 binding to methylated oligo. inhibition, % at 4.4 µM; in the data active means inhibition above about 21%;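 further: UHRF1 SRA domain binding a hemimethylated CpG hairpin DNA probe; 0% = median of test compound wells and 100% = reference inhibitor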
Target sequence (Q96T88 whole entry, looked up, the tested form may be a part): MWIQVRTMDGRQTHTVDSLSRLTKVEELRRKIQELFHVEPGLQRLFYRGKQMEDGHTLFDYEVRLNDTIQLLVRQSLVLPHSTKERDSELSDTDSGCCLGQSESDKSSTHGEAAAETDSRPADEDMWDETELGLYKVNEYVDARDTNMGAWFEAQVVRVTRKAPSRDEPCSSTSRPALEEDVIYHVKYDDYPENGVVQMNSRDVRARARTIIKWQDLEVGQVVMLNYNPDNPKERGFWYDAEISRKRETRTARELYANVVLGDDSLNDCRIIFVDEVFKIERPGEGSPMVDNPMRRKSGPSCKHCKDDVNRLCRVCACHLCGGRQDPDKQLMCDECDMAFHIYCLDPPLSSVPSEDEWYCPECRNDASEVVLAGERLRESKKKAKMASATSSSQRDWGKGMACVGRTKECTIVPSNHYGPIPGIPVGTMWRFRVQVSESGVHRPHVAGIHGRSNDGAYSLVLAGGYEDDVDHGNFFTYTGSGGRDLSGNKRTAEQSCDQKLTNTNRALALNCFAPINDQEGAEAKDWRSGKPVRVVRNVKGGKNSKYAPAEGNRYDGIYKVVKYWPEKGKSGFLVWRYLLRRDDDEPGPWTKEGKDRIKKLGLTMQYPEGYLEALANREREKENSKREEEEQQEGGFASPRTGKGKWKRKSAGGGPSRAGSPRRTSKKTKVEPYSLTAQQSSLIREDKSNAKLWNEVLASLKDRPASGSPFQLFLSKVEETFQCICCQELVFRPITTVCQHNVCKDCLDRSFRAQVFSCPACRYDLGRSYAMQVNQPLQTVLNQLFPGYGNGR
Rin1-Abl PPI inh = inhibitors of Rin1-Abl protein binding, primary screen, biochemical, TR-FRET; inhibition, % at 7.35 µM; AID 588664, 2011; 360,000 compounds, 0.4% hits; in the data active means inhibition above about 5%, passing the limit was not always enough
TDP2 absorb = human TDP2 enzyme inhibitors, primary screen, biochemical, epi absorbance, recombinant enzyme. T5PNP hydrolysis, p-nitrophenol absorbance 415 nm. inhibition, % at 12.8 µM. 370,000 compounds, 0.34% hits;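 active means inhibition above the mean of all tested compounds plus 3 SD, set per campaign, cut at about 25% in these data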;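 further: 0% = DMSO with enzyme and 100% = buffer with substrate but no TDP2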
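System – recombinant human TDP2 · Quantity – TDP2 enzyme at 120 nM final · Doses – single concentration, 12.8 µM nominal, with 1% DMSO · Incubation – 2 h at 37 °C · Measured by – epi absorbance of p-nitrophenol freed from T5PNP by hydrolysis · Read-out – % inhibition relative to enzyme-containing and enzyme-free wells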
* hit, by the source's call; . = no result given.

SMILES	MBD2 inh	LEDGF integ inh	UHRF1 binding	Rin1-Abl PPI inh	TDP2 absorb
Cc1occc1C(=O)N(Cc1nc(-c2ccccc2)no1)C(C)C	5	12	24*	7	-1
CCOC(=O)Cn1cnc(C)c1	-1	-2	1	2	6
COc1ccc(CN2CCC(CNC(=O)NC3CCC(C)CC3)CC2)cc1 (configuration not stated)	1	-1	2	.	-9
CCCCCN1CCCCC(NC(=O)c2ccc(C)cc2)C1=O (configuration not stated)	0	-1	1	.	3
CC(C)N1CCCCC(NC(=O)c2ccc(F)c(F)c2)C1=O (configuration not stated)	2	5	0	.	-6
O=C(Nc1cccs1)OC1CC2CC1[C@H]1CCCCN1C2 (some centres not stated)	0	-1	1	.	-2
CCOC(=O)N1CCC(N2C(=O)c3ccccc3C2Nc2ccc(S(=O)(=O)N3CCOCC3)cc2)CC1 (configuration not stated)	4	-5	1	14*	-3
O=C(/C=C/c1cccc(Cl)c1)OCc1cn2cc(Cl)ccc2n1	-4	4	-3	-1	0
O=C(O)c1ccc(-c2nc3ccccc3[nH]2)cc1	-2	1	4	0	-2
O=C(COc1ccc(OCc2ccccc2)cc1)NN=C1CCCC1	13	5	34*	2	2
O=C(Nc1ccc2c(c1)C(=O)NC2=O)c1cccc(C(F)(F)F)c1	7	4	21*	2	3
COc1ccc(C(C)=O)c2c1OCCO2	0	-1	54*	-1	5
Cc1ccc(Cc2c(-c3ccc(Cl)cc3)nc3ccc(Br)cn23)cc1	8	6	21*	-21	-2
Cc1cccc(N(C(=O)c2snc(C(N)=O)c2N)C(C(=O)NC2CCCC2)c2ccc(C)o2)c1 (configuration not stated)	2	-2	70*	0	12
Cc1ccc(OCCN2CCOCC2)cc1C	-3	-2	-2	6	0
COc1ccc(OC)c(/C=C/C(=O)N2CCCc3ccccc32)c1	-1	0	2	-1	4
CCC(C)(C)n1nnnc1C(c1cccs1)N1CCc2ccccc21 (configuration not stated)	1	-2	-3	2	-5
CCCCNS(=O)(=O)CC1NCc2cc(OC)ccc21 (configuration not stated)	-10	2	-6	.	6
Cc1cccc2c(=O)c(C(=O)N3CCCCCC3)c[nH]c12	10	0	23*	2	10
O=C(Oc1ccc([N+](=O)[O-])cc1)O[C@H]1CC[C@@]23CCCN2C(=O)CCC[C@H]3C1	-3	0	0	.	2
CC(=O)Nc1cccc(NC(=O)c2cc3ccccc3o2)c1	-5	1	0	-4	-5
CCCC#Cc1cnc2c(c1)C(=O)N([C@H](C)CO)C[C@H](C)[C@@H](CN(C)C(=O)CCN1CCCCC1)O2	12	4	24*	0	-12
CC1CCCCC1NC(=O)COC(=O)c1c2c(nc3ccccc13)/C(=C\c1ccco1)CC2 (configuration not stated)	7	27*	20	5	-12
CC(C)(C)c1ccc(C(=O)NC(=S)N2CCCCCC2)cc1	-1	21*	-2	0	18
COc1ccc(C(=O)O[C@@H]2CCC[C@@]3(C(=O)N(Cc4ccccc4)c4ccccc43)[C@H]2NC(=O)CCc2ccccc2)cc1OC	-2	0	-2	.	7
SMILES	MBD2 inh	LEDGF integ inh	UHRF1 binding	Rin1-Abl PPI inh	TDP2 absorb
CN(C)c1ccccc1-c1cc(NC=O)c2ncc(-c3cccc(C(F)(F)F)c3)n2c1	42*	0	14	-26	14
O=S1(=O)CC(O)C(NCc2cccnc2)C1 (configuration not stated)	-1	-2	-2	2	5
CCN(c1ccccc1)S(=O)(=O)c1cccc(C(=O)NCC(c2ccc(F)cc2)N2CCOCC2)c1 (configuration not stated)	-1	-2	43*	3	2
CC1=C(C(=O)N(C)C)CC(CC(=O)NCCCN(C)C)C(=O)N1CCC1=CCCCC1 (configuration not stated)	8	1	21*	-2	6
CCCCCCCCN1C(=O)N2Cc3cc(F)ccc3C2CS1(=O)=O (configuration not stated)	-3	0	3	.	-6
CCN(Cc1ccccc1)C(=O)C1CCCN(c2ncccn2)C1 (configuration not stated)	0	2	0	.	2
